High-throughput results from PubChem.
CHRM4 PAM – positive allosteric modulators of human muscarinic M4 receptor; P08173; CHO-K1 hM4/Gqi5, Fluo-8 calcium fluorescence, ACh EC20; 0% = ACh EC20, 100% = maximal ACh; activation, % at 3 µM; hit rate 0.4% among 360,000; AID 624126;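 active = activation above its plate's cutoff, the mean activation of sample wells plus 3 SD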
Target sequence (P08173 whole entry, looked up): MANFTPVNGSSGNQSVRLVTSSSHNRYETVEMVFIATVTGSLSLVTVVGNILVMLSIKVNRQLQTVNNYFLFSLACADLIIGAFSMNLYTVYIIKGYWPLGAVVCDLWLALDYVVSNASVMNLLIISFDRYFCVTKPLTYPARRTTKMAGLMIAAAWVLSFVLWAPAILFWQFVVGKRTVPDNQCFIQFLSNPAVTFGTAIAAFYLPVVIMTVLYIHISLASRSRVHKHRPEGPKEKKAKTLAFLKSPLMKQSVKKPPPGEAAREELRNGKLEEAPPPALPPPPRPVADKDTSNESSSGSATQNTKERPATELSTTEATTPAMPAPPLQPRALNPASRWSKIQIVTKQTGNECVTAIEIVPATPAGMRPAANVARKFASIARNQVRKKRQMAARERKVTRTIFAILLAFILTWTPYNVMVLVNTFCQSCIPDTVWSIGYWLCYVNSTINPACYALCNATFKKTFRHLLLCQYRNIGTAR
CHRM4 antagonist – antagonists of human muscarinic M4 receptor (CHRM4) | inhibition, % at 3 µM | CHO-hM4 cells, ACh EC80, Fluo-8 calcium fluorescence | hit rate 0.73% among 360,000 | AID 624125;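 active = inhibition above its plate's cutoff, the mean inhibition of sample wells plus 3 SD, cut at about 27% in these data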;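 note: 0% = acetylcholine EC80 with DMSO and 100% = DMSO without agonist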
CHRM5 PAM – CHRM5 positive allosteric modulation. P08912. CHO-K1 hM5, Fluo-8 calcium, ACh EC20 PAM; 0% = ACh EC20, 100% = ACh EC100. activation, % at 3 µM. hit rate 0.3% among 360,000. AID 624038;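 active = activation above the run cutoff, the mean activation of all test compounds plus 3 SD, cut at about 18% in these data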
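Measured by: Fluo-8 calcium fluorescence; material: human M5 receptor in CHO-K1 cells; schedule: Post-acetylcholine fluorescence recording 140 s; benchmarks: low control EC20 acetylcholine (0%), high control EC100 acetylcholine (100%); read-out: Max/basal fluorescence ratio as % of EC20–EC100 ACh window; compound: single dose, 3 µM nominal final test concentration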
M5 antag – blocks acetylcholine activation of human M5 receptor; inhibition, % at 3 µM; CHO-hM5 cells, Fluo-8 calcium fluorescence, ACh EC80; AID 624040; P08912; hit rate 0.59% among 360,000;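 active = inhibition above a per-plate cutoff, the mean of that plate's test compounds plus 3 SD, cut at about 27% in these data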;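 note: 0% = acetylcholine EC80 with DMSO and 100% = DMSO without agonist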
CHRM5 agonist – CHRM5 agonism in calcium assay; P08912; AID 624037; CHO-K1 hM5 cells, Fluo-8 calcium fluorescence; 0% DMSO wells, 100% maximal acetylcholine response; activation, % at 3 µM; hit rate 0.19% among 360,000;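 active = activation above the run's mean over test compounds plus 3 SD, cut at about 23% in these data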;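 note: signal is peak over basal fluorescence ratio across the kinetic read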
M4 ag – agonists of human muscarinic M4 receptor (CHRM4). AID 624127. CHO-K1 hM4/Gqi5, Fluo-8 calcium fluorescence; vehicle 0%, full acetylcholine response 100%. hit rate 0.14% among 360,000. activation, % at 3 µM;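 active = activation above the run mean over all test wells plus 3 SD, cut at about 32% in these data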;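 note: peak over basal fluorescence ratio per well then scaled between controls; 0% = DMSO wells and 100% = acetylcholine at EC100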
An asterisk follows results filed as active; ! = not confirmed by another sample. Sampled rows, rich in hits. Any-hit rate of the full collection: about 1.8%.

SMILES | CHRM4 PAM | CHRM4 antagonist | CHRM5 PAM | M5 antag | CHRM5 agonist | M4 ag
CC(=O)c1ccc2ccccc2c1OC(=O)c1ccncc1 | 5 | -13 | -1 | 0 | -1 | 1
CCOc1ccc(C(=O)NCc2ccccn2)cc1 | 31* | 1 | 3 | 0 | 0 | 1
Cc1nccc(-c2sc(-c3cccs3)nc2C)n1 | 69* | 21 | 10 | -4 | 0 | 4
Cc1ccc(CN2CCN(CCCn3cnc4c(OCc5ccccc5)ncnc43)CC2)cc1 | -16 | 33* | -12 | 15 | -1 | 9
CCCCn1c(N)c(N(CCOC)C(=O)C2CCN(S(=O)(=O)c3ccc(C)cc3C)CC2)c(=O)[nH]c1=O | 24* | 2 | -2 | 1 | 3 | 1
CCN(CC)c1nc(-c2ccccn2)nc(-c2ccccc2)c1C#N | -10 | 12 | -11 | 21 | -4 | 6
CN(C)c1c(F)cc(C(=O)NCc2ccccc2)cc1F | 6 | -6 | -1 | 7 | -2 | 1
Cn1nc(OC(=O)Nc2cccc(Cl)c2)cc1C(F)(F)F | 1 | 5 | -17 | 27* | 6 | 15
COc1ccc(C2c3c(ncn(CCCO)c3=N)Oc3ccc4ccccc4c32)cc1OC (configuration not stated) | 11* | 1 | 7 | -4 | -2 | 1
CN(C)C/C=C/C(O)(c1ccccc1)c1ccccc1 | -54 | 55* | -36 | 45* | -19 | 0
O=C(Nc1ccc(F)cc1)c1cc2cc(Cl)ccc2[nH]1 | -1 | -6 | -14 | 31* | 2 | 10
CC(=O)Nc1ccc(/C=N/N2CCCCC2)cc1 | -11 | 2 | 20* | -17 | 15 | 1
CSc1ccc(CCNC(=O)CN2C(=O)c3cccnc3Oc3ccc(C)cc32)cc1 | -7 | 33* | -10 | 25 | 0 | 15
COC(=O)N1C(=O)[C@](c2ccc(Cl)cc2)(C(C)C)N1C(=O)OC | -8 | 10 | -18 | 18 | 4 | 20
O=S(=O)(c1cccc2nsnc12)N1CCCC1 | 23 | -1 | -6 | -5 | -1 | 2
OCC1CCCN(Cc2cn(Cc3ccccc3)nc2-c2cc3ccccc3o2)C1 (configuration not stated) | 1 | 2 | 1 | 11 | -3 | 6
CCOC(=O)C1CCN(C(=O)c2ccc(C)o2)CC1 | 2 | 100* | -2 | 7 | 3 | 0
CN(C)c1ccc(/C=C/c2ccc3c4ccccc4ccc3[n+]2-c2ccccc2)cc1 | -22 | 40* | -28 | 43* | -1 | 18
O=C(O)CCSc1ccccn1 | 13 | 3 | 3 | -8 | 1 | 4
CSCc1c(C(=O)OCC(=O)NC2CCCCC2)oc2ccccc12 | 7 | -13 | 4 | 0 | 1 | 0
COC(=O)c1ccc(CN2CCC(CO)(Cc3cccc(OC)c3)CC2)cc1 | -19 | 18 | -12 | 5 | -10 | 3
Cc1nn(CC(=O)N2CCc3ccccc32)c(C)c1S(=O)(=O)NC(C)(C)C | 16* | -9 | 0 | 6 | 3 | 2
Cc1oc(-c2ccccc2)cc1C(=O)Nc1cccc(C(=O)O)c1 | 43* | -5 | 14 | -2 | -4 | 1
NC(=O)NC(Cc1ccccc1)C(=O)NCCCSc1ccccc1 (configuration not stated) | -2 | 4 | 4 | 7 | -2 | 1
CCOc1ccccc1N1CCN(C(=O)c2c(CC)noc2C)CC1 | -1 | -4 | 1 | 3 | 1 | 1
SMILES | CHRM4 PAM | CHRM4 antagonist | CHRM5 PAM | M5 antag | CHRM5 agonist | M4 ag
CCCCNC(=O)C1(C)CCCCN1C(=O)c1cc(C)n(C(C)(C)C)n1 (configuration not stated) | 6 | -7 | 6 | 13 | 1 | 0
c1ccc2c(c1)CCc1ccccc1C2=C1CCNCC1 | -61 | 99* | -32 | 99* | -19 | 2
CC1=CC(C)(C)NC(=S)N1c1cccc2cc(S(=O)(=O)O)ccc12 | -10 | 7 | -14 | 27* | 0 | 15
Cc1cc(-c2ccc(S(=O)(=O)N3CCN(c4ccccc4F)CC3)s2)on1 | -12 | -6 | -8 | 10 | -4 | 3
O=C(C[n+]1cc(-c2ccc(Cl)cc2)n2c1CCC2)N1c2ccccc2Sc2ccccc21 | -19 | 97* | -18 | 99* | -10 | 9
CCOC(=O)N1CCN(C(=O)c2ccc3c(=O)n(CCC4=CCCCC4)c(=O)[nH]c3c2)CC1 | -24 | 39* | -8 | 6 | -4 | 2
Cc1c(C(=O)O)sc(=S)n1-c1ccccc1 | 20* | -5 | -1 | 11 | 0 | 2
CCOC(=O)C1CCCN(C(=O)Cc2c(C(=O)O)[nH]c3ccccc23)C1 (configuration not stated) | -7 | 9 | -6 | -9 | 38* | 1
Cc1cc(C)c2cc(C(=O)N3CCN(c4ncccc4C(F)(F)F)CC3)[nH]c2c1 | 0 | -17 | 1 | -8 | -2 | 1
CCOC(=O)C1=C(N)Oc2cc(O)ccc2C1c1ccc(F)cc1F (configuration not stated) | -10 | 17 | -4 | 15 | 2 | 1
Cc1cc(-c2csc(NC(=O)c3ccc(C#N)cc3)n2)c(C)n1Cc1ccco1 | 25* | 15 | 6 | 7 | 3 | 1
N#C/C(=C/c1ccc(N2CCOCC2)o1)C(=O)NC1CCCCC1 | -3 | -1 | -9 | 16 | 31* | 10
CCN(CC)c1ccc(C=Nc2cc(C)ccc2C)c(O)c1 | 25* | -1 | 3 | 0 | -2 | 1
CCCCN(CCCC)c1cn[nH]c(=O)c1Cl | -13 | 43* | -26 | 11 | -13 | -1
Cc1cccc(C)c1-n1cccc1/C=C1/C(=N)N2C(=NC1=O)SN=C2S(C)(=O)=O | -11 | 8 | -18 | 19 | -10 | -1
CCn1c(=O)c(CCC(=O)N2CCN(c3ccccn3)CC2)c(C)c2c(C)nn(-c3cccc(C)c3)c21 | 5 | 2 | 0 | -5 | -3 | 1
